In ChEMBL document CHEMBL1122642, “Biomimetic approach to potential benzodiazepine receptor agonists and antagonists” (J Med Chem, 1984):

Legend:
[1] = target: GABA-A receptor; anion channel; experiment: In vitro inhibition of [3H]diazepam binding to rat cerebral cortical membrane benzodiazepine receptors
Outline: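 Thrice-washed rat cerebral cortex membranes in 50 mM Tris-HCl pH 7.4 (0.5–0.6 mg/mL protein), incubated 30 min at 4 °C with 2 nM [3H]diazepam plus test compound. Stopped with ice-cold Tris, then GF/B filtration and scintillation counting. Nonspecific binding with 3 μM unlabeled diazepam or clonazepam.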

[2] = In vitro binding to GABA-A benzodiazepine receptor of rat cerebral cortical membranes
Outline: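 Rat cerebral cortex homogenised in Tris-HCl (50 mM, pH 7.4), washed three times by centrifugation at 20000g, 4 °C, and resuspended at 0.5–0.6 mg protein/mL. Incubated with 2 nM [3H]diazepam, 30 min, 4 °C. Stopped with ice-cold buffer, GF/B filtered, scintillation counted. Nonspecific binding with 3 μM unlabelled diazepam or clonazepam. […] Mean of two experiments.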

Rattus norvegicus = organism: Rattus norvegicus; experiment: In vitro inhibition of [3H]diazepam binding to GABA-A benzodiazepine receptor of rat cerebral cortical membranes at 50 uM; format: cell membranes; details: Membrane

SMILES	Ki [1] [µM]	other results
COC(=O)c1cc2c3ccccc3n3c(=O)ccc(n1)c23	0.1	
O=C1CCC2c3c(c4ccccc4n31)CCN2Cc1ccccc1 (configuration not stated)	11.2	
COC(=O)C1Cc2cc(OC)c(OC)cc2CN1 (configuration not stated)	32	
COC(=O)C1Cc2[nH]cnc2C(c2c(CO)cnc(C)c2O)N1 (configuration not stated)	> 50	
CC(=O)c1cc2c3ccccc3nc-2c[nH]1	0.058	
O=C(O)C1Cc2[nH]cnc2CN1 (configuration not stated)	> 50	
CC(=O)OCc1cc2c3ccccc3nc-2c[nH]1	750	
COC(=O)c1cc2cc(OC)c(OC)cc2cn1	10	
O=C(O)C1Cc2cc(O)c(O)cc2CN1 (configuration not stated)	> 50	
CN1C(=O)CN=C(c2ccccc2)c2cc(Cl)ccc21 [DIAZEPAM]		Kd [2]: 5.6 µM
COC(=O)c1cc2[nH]cnc2cn1	> 50	
Cc1ncc(CO)c(C2NCCc3ncn(C)c32)c1O (configuration not stated)	> 50	
O=c1ccc2nccc3c4ccccc4n1c23 [CANTHIN-6-ONE]	10	
COC(=O)C1Cc2[nH]cnc2C(c2ccccc2)N1 (trans isomer)	> 50	
COC(=O)c1cc2[nH]cnc2c(-c2ccccc2)n1	10	
O=C(O)C1Cc2[nH]cnc2C(c2ccccc2)N1 (cis isomer)	> 50	
COC(=O)C1Cc2c3n(c4ccccc24)C(=O)CCC3N1Cc1ccccc1 (configuration not stated)		Inhibition (Rattus norvegicus): 17%
COC(=O)c1cc2c(cn1)[nH]c1ccccc12 [BETA-CCM]	0.001	
NC(=O)c1cc2c3ccccc3nc-2c[nH]1	0.068	
OCc1cc2c3ccccc3nc-2c[nH]1	1.47	
COC(=O)C1Cc2ccccc2CN1 (configuration not stated)	> 50	
CCOC(=O)c1cc2c(cn1)[nH]c1ccccc12	0.001	
